Sampled rows, rich in hits. Any-hit rate of the full collection: about 3.5%.
STAT1 activator = activators of IFN-gamma induced STAT1 signaling. NIH 3T3 STAT1-luciferase reporter, luminescence; 100% = IFN-gamma alone, no compound. activation (% of control), % at 5.5 µM. 2.6% of 200,000 active. AID 932;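 active = activation above the screen-wide mean activation plus 3 SD, cut at about 130% in these data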;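 also: raw ratio to IFN-gamma control signal so 100% means no change and 0% no light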
Pf gamet viab = P. falciparum stage V gametocyte viability inhibition; 0.065% of 150,000 active; inhibition, % at 10.9 µM; P. falciparum stage V gametocytes, ATP luminescence, 24 h;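 active = inhibition above the mean plus 3 SD of compounds within the control limits, set per campaign, cut at about 38% in these data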;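 also: 0% = DMSO wells and 100% = medium only without gametocytes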
NF-kB neuron act = raises NF-kB expression in human neuronal cells. fold change at 12.5 µM. AID 1239. 1.6% of 190,000 active. NF-kB reporter expression; active compounds read high; in the data active = fold change above about 3.3
APP 5'UTR act = APP 5'UTR luciferase reporter activation; activation, % at 2 µM; 1% of 190,000 active; SH-SY5Y APP 5'UTR luciferase reporter, luminescence; zero percent = DMSO vehicle wells; AID 1276;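 active = activation above a set limit, based on mean plus 3 SD of controls, cut at about 140% in these data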
FLuc inhib CS = inhibits firefly luciferase, flagging false hits in luciferase inhibition screens. P08659. ATPLite firefly luciferase biochemical luminescence, 10 min. inhibition, % at 10 µM. 1.5% of 200,000 active. AID 1006;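 active = inhibition above about 50% when tested at 10 µM, limit read from the data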
Target sequence (P08659 whole entry, looked up): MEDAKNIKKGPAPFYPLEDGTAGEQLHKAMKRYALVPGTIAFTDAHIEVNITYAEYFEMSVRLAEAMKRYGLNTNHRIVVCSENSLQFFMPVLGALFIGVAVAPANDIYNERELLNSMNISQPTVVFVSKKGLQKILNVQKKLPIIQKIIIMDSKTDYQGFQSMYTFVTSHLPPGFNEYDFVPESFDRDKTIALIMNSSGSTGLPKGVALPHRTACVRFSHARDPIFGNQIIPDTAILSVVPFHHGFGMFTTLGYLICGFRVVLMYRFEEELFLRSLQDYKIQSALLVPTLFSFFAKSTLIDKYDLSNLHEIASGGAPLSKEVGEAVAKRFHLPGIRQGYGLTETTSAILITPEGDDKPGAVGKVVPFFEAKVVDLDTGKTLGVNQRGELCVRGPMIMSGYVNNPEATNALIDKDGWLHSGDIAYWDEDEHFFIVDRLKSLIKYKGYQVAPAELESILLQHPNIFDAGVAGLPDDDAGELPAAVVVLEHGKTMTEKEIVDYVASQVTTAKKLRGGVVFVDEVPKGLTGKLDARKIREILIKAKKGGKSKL
FLuc act counter = affects firefly luciferase, flagging false hits in luciferase stimulation screens; P08659; ATPlite luciferase biochemical, luminescence, 10 min; 0 = ATP-free wells, 1 = DMSO control; activation factor at 10 µM; 200,000 tested, under 10 active;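 active = luciferase activation factor, scaled between plate controls, of at least 2 with compound at 10 µM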
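assay system = Luciferase/luciferin detection reagent, cell-free biochemical luciferase assay | also added = ATP substrate | times = 10 min post-reagent at room temperature | measured by = luminescence from luciferase reaction | measure = luciferase activation, seen as luminescence increase over controls | benchmarks = low control with PBS replacing ATP, high control enzyme plus ATP without compound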
* marks the source's active call; other numbers are inactive results; / = not tested or not shown.

SMILES	STAT1 activator	Pf gamet viab	NF-kB neuron act	APP 5'UTR act	FLuc inhib CS	FLuc act counter
c1ccc2c(C3=NNC(=NC4CC4)SC3)c[nH]c2c1	123.0	/	2.55	119.2	52.7*	0.5
Cc1ccc(CN(c2ccc(C(=O)NCC3CCCO3)cc2)S(C)(=O)=O)cc1 (centres undefined)	92.5	-36.4	1.09	5.4	-6.3	1.1
CC(C)COC(=O)Nc1nnc(Cc2ccccc2)s1	133.3*	-0.8	2.41	-11.3	-3.4	1
Cc1ccc(NC(=O)C(=O)N2CCCC2)cc1Cl	147.5*	-14.4	2.97	89.0	10.4	0.9
O=C(c1cnsn1)N1CCC(CO)(Cc2cccc(F)c2)CC1	133.3*	-21.1	/	55.6	-0.8	1
COc1cccc(-c2nn(-c3ccccc3)cc2CO)c1	144.4*	6.3	1.7	23.4	-0.3	1
O=C(Nc1nc2ccccc2[nH]1)C12CC3CC(CC(C3)C1)C2	131.5*	-1.6	3.15	78.6	50.3*	0.5
Cc1ccc(-n2c(C)cc(C(=O)CN3CCOCC3)c2C)cc1	118.9	/	1.83	37.7	-1.8	1
O=C(CCc1nnc(CCCCc2ccccc2)o1)N1CCCC(O)C1 (centres undefined)	/	3.0	/	/	/	/
Cc1ccc(NC2=C(N3CCOCC3)C(=O)c3ccccc3C2=O)cc1	128.3	/	1.79	151.2*	56.0*	0.4
Cc1nc(NC(=S)Nc2ccccc2)sc1C	124.3	/	4.75*	140.4*	24.5	0.8
CCOC(=O)[C@H]1[C@H]2COc3ccc(Br)cc3[C@@H]2N2C(=O)CN(Cc3ccc(OC)cc3)C(=O)[C@@]12C	/	-12.2	/	/	/	/
O=C(OCC(=O)N1N=C(c2ccc(Cl)cc2)CC1c1ccco1)c1ccccc1O (centres undefined)	102.6	-12.4	0.71	-2.3	-2.9	1
O=C(Nc1nccs1)C1Cc2ccccc2CN1S(=O)(=O)c1ccc(F)cc1 (centres undefined)	122.8	-7.5	1.57	155.2*	6.2	0.9
CS(=O)(=O)NNC(=O)Cn1nnc(-c2ccc(OCc3ccccc3Cl)cc2)n1	/	7.8	/	/	/	/
Cc1cccc(NC(=O)c2cnc3n(c2=O)CCS3)c1	131.7*	/	2.9	-19.5	20.0	0.8
COC(=O)c1ccccc1NC(=O)COC(=O)CSc1nnc(N)s1	97.6	-24.5	1.02	-11.1	-5.4	1.1
CCc1ccccc1Nc1nc(-c2cccnc2)cs1	/	4.1	/	/	/	/
COc1ccc(N/C=C\C(=O)c2ccc(C)cc2)cc1OC	142.6*	/	2.62	16.5	16.1	0.8
CN(C)c1ccc(/C=N/NC(=O)c2sccc2-n2cccc2)cc1	129.6*	-7.5	1.23	10.2	10.4	0.9
Cc1ccc(-c2nnc(Cc3ccc([N+](=O)[O-])cc3)o2)cc1	104.8	5.8	2.72	147.0*	7.7	0.9
N/C(=N\OC(=O)c1ccccc1Cl)c1ccccn1	31.0	/	0.88	123.3	93.0*	0.1
Cc1ccc(-c2cc(=O)c3cc(C)ccc3[nH]2)cc1	146.4*	/	5.8*	114.8	93.3*	0.1
Cc1ccc2nc3ccc(N4CCN(C)CC4)nn3c(=O)c2c1	136.6*	/	2.24	54.3	47.1	0.5
COC(=O)c1ccc(COc2ccc(C=O)cc2OC)o1	102.0	0.0	1.38	-2.4	5.7	0.9
SMILES	STAT1 activator	Pf gamet viab	NF-kB neuron act	APP 5'UTR act	FLuc inhib CS	FLuc act counter
Cc1ccc(SCc2nc(-c3ccncc3)no2)cc1	108.9	-18.1	1.46	2.8	1.8	1
Cn1cc(/C=C/C(=O)c2ccccc2)c2ccccc21	/	4.4	/	200.4*	/	/
COc1ccc2nc(Nc3nc4cc5c(cc4s3)OCO5)sc2c1	107.7	12.2	1.05	-10.3	2.4	1
CN1C(=O)CSc2ccc(NC(=O)Nc3ccccn3)cc21	142.4*	3.3	1.44	28.9	19.8	0.8
CCOCc1[nH]c(=S)[nH]c(=O)c1Cc1ccc(OCC(C)C)cc1	94.5	12.8	1.18	-11.8	-6.2	1.1
CC(C)c1nnc(NC(=O)c2cccs2)s1	129.2*	/	2.7	/	11.0	0.9
COc1ccc(N/C=C\C(=O)c2ccc(Br)cc2)cc1OC	112.9	-11.9	1.74	42.2	2.1	1
COC(=O)c1ccc(NC(=S)Nc2ccccc2)cc1	95.6	/	1.42	-3.4	1.3	1
O=c1c2ccccc2nnn1COc1ccc(F)cc1Cl	143.8*	10.8	2.33	24.9	7.7	0.9
Cc1cccc2nc(CSc3ccccc3N)cn12	140.1*	/	4.62*	131.5	/	/
CC(C)CN1C(=O)c2ccc(NC(=O)c3ccco3)cc2C1=O	129.8*	/	1.06	9.0	20.6	0.8
CC1=NC(=O)C(N=Nc2ccccc2)N1c1ccccc1 (centres undefined)	121.0	/	4.38*	51.1	7.7	0.9
CCOC(=O)c1sc(-c2ccccc2)cc1NC(=O)Nc1ccccc1	99.3	0.0	0.84	3.1	2.6	1
CCc1ccc2nc(N3C(=O)C(O)=C(C(=O)c4ccco4)C3c3cccs3)sc2c1 (centres undefined)	113.2	/	2.59	158.4*	13.3	0.9
CC(C)c1ccc(/C=N/NC(=O)c2c(Cl)cnn2C)cc1	137.7*	-2.7	5.25*	117.4	93.3*	0.1
CCN(CC)c1ccc(NC(=O)c2ccco2)cc1	127.4	/	5.25*	163.8*	83.2*	0.2
COc1cccc(-c2ncc3ccccn23)c1	134.8*	/	2.67	76.0	46.5	0.5
Cc1ccc(NC(=O)c2ccc(OC(=O)c3ccco3)cc2)cc1	133.8*	12.6	2.77	14.9	-2.1	1
O=C(Nc1ncccn1)c1ccc([N+](=O)[O-])cc1	108.0	-9.7	1.11	2.8	0.0	1
O=C(CSc1nc2ccccc2o1)N/N=C/c1ccc(C(=O)O)cc1	/	-9.7	/	/	/	/
Cc1cc(S(=O)(=O)Nc2ccc(N(C)C)cc2)c(C)s1	95.9	/	0.72	-8.9	-4.8	1
Cc1cc(C)nc(N/N=C/C2=C(O)CC(c3ccc(F)cc3)CC2=O)n1 (centres undefined)	/	-1.4	/	/	/	/
CC(Oc1ccc(Cl)cc1Cl)C(=O)N(C)c1ccccc1 (centres undefined)	99.2	-29.2	1.11	3.3	-6.0	1.1
COc1cc(C2NC(=O)C(C#N)=C(Nc3cccc(C)c3)S2)ccc1O (centres undefined)	/	15.7	/	/	/	/
CCCC[C@H]1COCCS(=O)(=O)N1Cc1cccc([N+](=O)[O-])c1	/	5.5	/	/	/	/
SMILES	STAT1 activator	Pf gamet viab	NF-kB neuron act	APP 5'UTR act	FLuc inhib CS	FLuc act counter
COc1ccccc1NC(=O)c1oc2ccccc2c1NC(=O)c1cc(OC)c(OC)c(OC)c1	101.8	/	/	4.6	/	/
O=C(Nc1ccc2c(c1)OCO2)c1cnccn1	130.0*	-1.5	2.23	39.1	21.4	0.8
Cc1cc(N(C)C)ccc1N=Nc1ccc(N)cc1	/	-39.8	/	/	/	/
Oc1ccc(-c2nccc(-c3cccs3)n2)cc1	140.8*	12.6	2.89	83.5	5.4	0.9
O=C(Nc1nc2ccccc2[nH]1)c1ccc([N+](=O)[O-])cc1	115.5	-1.8	3.01	190.4*	51.2*	0.5
COc1cc(C(=O)Nc2cc(-c3nc4cc(C)ccc4o3)ccc2C)cc(OC)c1OC	117.9	/	1.42	6.8	51.3*	0.5

Compound activity: PubChem, several laboratories
